# Source: PubChem (The Scripps Research Institute Molecular Screening Center)
# A selection: hits, their analogues and other compounds. The true share with any hit is near 2.8%.
# pPAFAH inh = inhibitors of human plasma PAF acetylhydrolase (pPAFAH); Q13093; recombinant pPAFAH, FP-rhodamine probe fluorescence polarization; inhibition, % at 3.39 µM; 330,000 compounds, 1.5% hits;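 active = inhibition above the mean inhibition across the screen plus 3 SD, cut at about 25% in these data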;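 also: inhibitors block binding of the rhodamine activity-based probe so polarization drops; 0% = enzyme with DMSO and 100% = wells lacking pPAFAH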
# mABHD4 FP = inhibitors of mouse ABHD4 | purified mABHD4, FP-Rh probe fluorescence polarization | AID 720543 | inhibition, % at 8.92 µM | Q8VD66 | 370,000 compounds, 0.54% hits;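 active = inhibition exceeding the mean over every tested compound plus 3 SD, cut at about 30% in these data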;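 also: 0% = plate median of compound wells and 100% = S159A mutant with DMSO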
#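 Test system: mABHD4 protein; Read-out basis: % inhibition; Incubation: 45 min + 60 min at 25 °C; Repeats: single replicate; Technique: fluorescence polarization with parallel and perpendicular emission, 525/598 nm; Compound: 8.92 µM, single dose; Benchmarks: full inhibition S159A mutant plus DMSO, zero as sample-well median.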
# PAFAH1B3 inh = inhibitors of human PAFAH1B3. Q15102. recombinant PAFAH1B3, FP-rhodamine probe, fluorescence polarization. inhibition, % at 3.39 µM. 340,000 compounds, 0.28% hits;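 active = inhibition above the screen-wide average of all tested compounds plus 3 SD, cut at about 25% in these data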;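 also: 0% = enzyme with DMSO only and 100% = wells lacking PAFAH1B3 protein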
# HTRA1 inh = inhibitors of human serine peptidase HTRA1; recombinant HTRA1, FP-rhodamine activity-based probe, fluorescence polarization; inhibition, % at 5.96 µM; 340,000 compounds, 0.5% hits; in the data active = inhibition above about 36%;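 also: 0% = enzyme with DMSO and 100% = wells lacking enzyme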
# Target sequence (Q92743 whole entry, looked up): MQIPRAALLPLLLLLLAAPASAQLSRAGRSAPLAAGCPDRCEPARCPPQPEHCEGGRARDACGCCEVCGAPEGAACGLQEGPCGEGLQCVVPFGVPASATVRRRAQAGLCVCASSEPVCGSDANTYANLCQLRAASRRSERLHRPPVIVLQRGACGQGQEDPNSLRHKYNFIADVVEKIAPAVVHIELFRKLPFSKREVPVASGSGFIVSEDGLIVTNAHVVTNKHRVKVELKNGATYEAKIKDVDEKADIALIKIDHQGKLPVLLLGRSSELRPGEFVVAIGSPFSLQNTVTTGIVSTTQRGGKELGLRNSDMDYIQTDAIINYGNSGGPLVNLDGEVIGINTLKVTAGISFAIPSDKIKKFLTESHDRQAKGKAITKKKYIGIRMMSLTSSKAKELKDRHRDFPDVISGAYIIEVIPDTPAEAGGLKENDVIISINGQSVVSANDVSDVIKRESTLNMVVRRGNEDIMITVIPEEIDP
# PAFAH2 FP inh = inhibitors of human PAFAH2 | inhibition, % at 3.39 µM | 340,000 compounds, 0.99% hits | recombinant PAFAH2, FP-rhodamine activity probe, fluorescence polarization | AID 492956 | Q99487;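 active = inhibition above the mean over all tested compounds plus 3 SD, cut at about 30% in these data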;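 also: inhibitors block probe labeling of enzyme so polarization drops; 0% = enzyme with DMSO and 100% = wells lacking PAFAH2 protein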
# PAFAH1B2 inh = blocks human PAF acetylhydrolase 1b catalytic subunit 2; 340,000 compounds, 1.2% hits; P68402; recombinant PAFAH1B2, FP-rhodamine activity probe, fluorescence polarization; inhibition, % at 3.39 µM;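 active = inhibition above the mean of all tested compounds plus 3 SD, cut at about 24% in these data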;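 also: 0% = enzyme with DMSO and 100% = wells lacking PAFAH1B2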
# Active calls of the source: *; . = no result given.
SMILES,pPAFAH inh,mABHD4 FP,PAFAH1B3 inh,HTRA1 inh,PAFAH2 FP inh,PAFAH1B2 inh
O=C(O)c1nn(CCOc2ccc(Br)cc2)c(=O)c2ccccc12,1,-9,1,-23,10,27*
CCCCc1cc(=O)oc2cc(C)c(CN3CCCC3)c(O)c12,30*,7,5,-12,16,1
CCN(CC)C(=O)[C@H]1C[C@H](CC(=O)NC/C=C(\C)CCC=C(C)C)C(=O)N2CCc3c([nH]c4cc(-c5ccco5)ccc34)[C@]12C,33*,5,3,-13,7,6
O=C(NNC(=S)NCc1ccco1)c1ccc(Cl)s1,6,13,3,-1,11,-4
CC12/C(=N/O)C3C4CC5C3/C(=N/O)C1C5C42 (stereo not drawn),0,-2,-4,-4,3,1
COc1cccc(CCNC(=O)CCc2nc(-c3ccccc3F)no2)c1,.,0,.,.,.,.
CCCc1cc(=O)oc2c3c(c4c(c12)OC(C)(C)C=C4)OC(C)C(C)C3O (stereo not drawn),31*,-5,-4,-84,12,4
COc1ccc(-c2noc(C3CCCN(C(=O)Nc4cccc(C)c4)C3)n2)cc1 (stereo not drawn),.,-10,.,.,.,.
CN(CC(=O)Nc1ccc(F)cc1)C(=O)c1cccc(NS(=O)(=O)c2ccccc2)c1,29*,-14,-1,1,-3,0
COc1cc2c(cc1OC)C(c1cccc(OC)c1OC)CC(=O)N2 (stereo not drawn),4,-3,-5,2,-3,11
CC(=O)Nc1ccc(NC(=O)C(C)OC(=O)C2(c3ccc(F)cc3)CCCC2)cc1 (stereo not drawn),6,-18,19,-5,-2,41*
COC1=C[C@H](C(=O)NCc2ccc(Br)cc2)[C@H](C)[C@@H](c2ccccc2)CC1=O,.,-13,.,.,.,.
O=C(COC(=O)c1cc[n+]([O-])cc1)Nc1ccc([N+](=O)[O-])cc1C(F)(F)F,.,0,7,4,4,-1
CC(NC(=O)/C=C/c1cnc2ccccc2n1)C12CC3CC(CC(C3)C1)C2 (stereo not drawn),5,-4,8,-57,12,24*
COC(=O)c1ccc(CN2CC3CC(c4ccccc4)N4CCCC34C2=O)cc1 (stereo not drawn),.,1,.,.,.,.
Cc1ccc(C(=O)ON=C2CCN(c3ccc([N+](=O)[O-])cc3)CC2)cc1,8,-3,6,-10,77*,3
COc1ccc(C2CC(c3ccccc3O)=NN2c2ccccc2)cc1 (stereo not drawn),2,0,9,-2,4,-2
CNc1nc(NCc2ccccc2)c2ccccc2n1,5,-1,7,0,-1,6
CC(=O)Nc1ccc2nc3c(=O)n(C)c(=O)n(C)c3nc2c1,30*,10,16,10,5,8
CCOc1cc(C=O)ccc1OCCSc1ccc(Cl)cc1,13,-16,-1,-37,-2,54*
O=C(CCSCc1ccc(Cl)cc1)NC1CCCC1,4,-10,1,4,-2,27*
Cc1oc2ccc(NS(=O)(=O)c3ccccc3)cc2c1C(=O)Nc1ccccc1,33*,-8,3,-39,1,8
CCc1ccc(NC(=O)NNC(=O)c2cc3ccccc3cc2O)cc1,33*,6,13,16,-19,8
COc1ccc(NC(=O)CCCN2C(=O)/C(=C\c3ccco3)SC2=S)cc1,14,2,6,-4,-1,1
C/C(=N/NC(=O)c1cc2ccccc2cc1O)c1ccco1,40*,25,15,19,-7,5
SMILES,pPAFAH inh,mABHD4 FP,PAFAH1B3 inh,HTRA1 inh,PAFAH2 FP inh,PAFAH1B2 inh
C/C(=N\OCc1nc2ccccc2c(=O)n1/N=C/c1cc([N+](=O)[O-])ccc1O)c1ccccc1,62*,3,18,30,25,0
c1csc(C2Nc3cccc4cccc(c34)N2)c1,10,18,30*,12,-1,11
Oc1[nH]c2ccc(Br)cc2c1N=NC(=S)Nc1ccc(F)cc1,13,10,13,5,-3,12
O=C(COC(=O)CC12CC3CC(CC(C3)C1)C2)Nc1ncc(Cl)cc1Cl,27*,-3,-4,-15,20,13
COc1cccc(/C=N/NC(=O)c2ccc(=O)n(C)c2)c1O,6,0,13,3,3,8
CCCCCCc1cc2cc(S(=O)(=O)c3ccc(F)c(Cl)c3)c(=O)oc2cc1O,33*,2,3,-2,26,1
CC[C@@]1(c2ccc(C)cc2)C(=O)N(C(=O)OC(C)C)N1C(=O)OC(C)C,.,-3,.,.,.,.
COc1ccc(NC(=O)COC(=O)c2ccc(O)cc2)c([N+](=O)[O-])c1,28*,-4,6,-4,49*,0
Cc1noc(/C=C/N(C)C)c1S(=O)(=O)N1CCCC(C(=O)NCCC2=CCCCC2)C1 (stereo not drawn),25*,-10,2,-54,-2,20
O=C(COC(=O)CCS(=O)(=O)c1ccc(Cl)cc1)NC1CCCCC1,20,9,11,0,1,9
COc1cc(/C=C2/C(=O)CNC2=O)ccc1O,0,-11,-6,5,5,-1
CN1C(=O)C(C)(C)c2cc(S(=O)(=O)NCCc3ccc(Cl)cc3)ccc21,30*,-3,3,-10,5,24*
CC(C)=CCc1c(O)ccc2c1OC(c1ccc(O)c(O)c1)CC2=O (stereo not drawn),20,13,15,23,7,6
N#CC1=C2SCN(c3ccccc3)CN2C(=O)CC1c1cccs1 (stereo not drawn),24,15,5,-3,2,5
Cc1nc(-c2cccc(S(=O)(=O)N3CCCCC3)c2)cs1,9,5,1,-11,1,3
Cc1ccc(CCNC(=O)C2CCCN(S(=O)(=O)c3c(C)nn(C)c3C)C2)cc1 (stereo not drawn),5,3,10,-3,-2,29*
CCCCC(CC)c1nnc(NC(=O)c2cccs2)s1 (stereo not drawn),.,-5,15,-3,7,27*
O=C(C[C@H]1C/C=C/CC[C@H](Cc2ccc(F)cc2)C(=O)O[C@H](c2ccccc2)CNC1=O)NCCO,13,-3,9,-7,9,30*
O=c1cc(-c2ccc(O)c(O)c2)oc2cc(O[C@@H]3O[C@H](CO)[C@@H](O)[C@H](O)[C@H]3O)cc(O)c12,15,.,67*,60*,52*,67*
